Measured values as given in ChEMBL document CHEMBL4138062, “Pyrazolobenzothiazine-based carbothioamides as new structural leads for the inhibition of monoamine oxidases: design, synthesis, in vitro bioevaluation and molecular docking studies” (Medchemcomm, 2017).

Assays:
[1] = biological target: T1, Amine oxidase [flavin-containing] A (Homo sapiens, UniProt P21397); experiment: Inhibition of human MAOA pre-incubated for 10 mins before p-tyramine substrate addition and measured after 10 mins by amplex red reagent-based microplate fluorescence reader analysis
T1 sequence (P21397 whole entry): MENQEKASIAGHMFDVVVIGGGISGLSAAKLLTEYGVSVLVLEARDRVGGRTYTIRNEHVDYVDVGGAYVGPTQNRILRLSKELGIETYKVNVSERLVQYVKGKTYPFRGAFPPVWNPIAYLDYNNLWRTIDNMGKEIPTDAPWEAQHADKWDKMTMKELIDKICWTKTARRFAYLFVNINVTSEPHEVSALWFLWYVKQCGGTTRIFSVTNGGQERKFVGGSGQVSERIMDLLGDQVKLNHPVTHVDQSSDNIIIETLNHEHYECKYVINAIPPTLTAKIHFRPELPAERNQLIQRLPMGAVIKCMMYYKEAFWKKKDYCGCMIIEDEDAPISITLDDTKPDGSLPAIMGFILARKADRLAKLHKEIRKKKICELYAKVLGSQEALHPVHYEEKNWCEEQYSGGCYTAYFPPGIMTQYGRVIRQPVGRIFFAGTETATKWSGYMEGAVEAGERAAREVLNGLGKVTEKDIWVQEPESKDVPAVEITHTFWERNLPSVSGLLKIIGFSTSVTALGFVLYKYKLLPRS

[2] = biological target: T2, Amine oxidase [flavin-containing] B (Homo sapiens, UniProt P27338); experiment: Inhibition of human MAOB at 0.1 mM pre-incubated for 10 mins before p-tyramine substrate addition and measured after 10 mins by amplex red reagent-based microplate fluorescence reader analysis
T2 sequence (P27338 whole entry): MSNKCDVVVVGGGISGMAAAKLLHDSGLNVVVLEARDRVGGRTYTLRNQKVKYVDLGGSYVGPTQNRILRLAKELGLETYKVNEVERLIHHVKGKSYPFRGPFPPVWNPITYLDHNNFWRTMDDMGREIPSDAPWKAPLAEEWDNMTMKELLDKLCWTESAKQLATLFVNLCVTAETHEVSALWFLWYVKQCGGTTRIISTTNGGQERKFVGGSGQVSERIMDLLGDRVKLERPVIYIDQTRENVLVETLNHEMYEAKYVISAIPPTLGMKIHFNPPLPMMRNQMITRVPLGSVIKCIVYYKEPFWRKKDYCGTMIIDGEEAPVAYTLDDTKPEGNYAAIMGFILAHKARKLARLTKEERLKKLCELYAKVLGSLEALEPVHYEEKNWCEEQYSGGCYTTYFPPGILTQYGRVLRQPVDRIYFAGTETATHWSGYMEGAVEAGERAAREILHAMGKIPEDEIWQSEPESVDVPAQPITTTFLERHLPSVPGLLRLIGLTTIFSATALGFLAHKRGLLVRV
How it was run: (§1)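 The reaction in 50 mM phosphate buffer (pH 7.4) was preincubated with enzyme and test compound at 37 °C for 10 min. p-Tyramine (3 mM solution) and Amplex Red reagent were then added, and the mix was held at 37 °C for 10 min. Resorufin fluorescence (ex 544, em 590 nm) from H2O2 was read. Percent inhibition was taken at 100 μM final concentration, in triplicate.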

[3] = biological target: T2, Amine oxidase [flavin-containing] B
[4] = biological target: T1, Amine oxidase [flavin-containing] A; experiment: Inhibition of human MAOA at 0.1 mM pre-incubated for 10 mins before p-tyramine substrate addition and measured after 10 mins by amplex red reagent-based microplate fluorescence reader analysis; how it was run: as §1

| Structure (SMILES) | IC50 [1] [µM] | inhibition at 100 µM [2] [%] | IC50 [3] [µM] | inhibition at 100 µM [4] [%] | inhibition (INH) ([2]; 100 µM) [%] | inhibition (INH) ([4]; 100 µM) [%] |
| --- | --- | --- | --- | --- | --- | --- |
| Cc1c2c(nn1-c1ccc(/C=N/NC(=S)Nc3cccc(Cl)c3)cc1)-c1ccccc1S(=O)(=O)N2C | 1.11 | > 50 | 2.89 | > 50 |  |  |
| CN1c2c(nn(-c3ccc(/C=N/NC(=S)Nc4ccccc4Cl)cc3)c2-c2ccccc2)-c2ccccc2S1(=O)=O | 33.8 | > 50 | 0.68 | > 50 |  |  |
| CCc1ccc(NC(=S)N/N=C/c2ccc(-n3nc4c(c3C)N(C)S(=O)(=O)c3ccccc3-4)cc2)cc1 | 1.77 | > 50 | 2.91 | > 50 |  |  |
| Cc1c2c(nn1-c1ccc(/C=N/NC(=S)Nc3ccc(Cl)cc3)cc1)-c1ccccc1S(=O)(=O)N2C | 3.49 | > 50 | 0.43 | > 50 |  |  |
| CN1c2c(nn(-c3ccc(/C=N/NC(=S)NCc4ccccc4)cc3)c2-c2ccccc2)-c2ccccc2S1(=O)=O | 10.6 | > 50 | 0.64 | > 50 |  |  |
| Cc1c2c(nn1-c1ccc(/C=N/NC(N)=S)cc1)-c1ccccc1S(=O)(=O)N2C | 31.2 | 36 |  | > 50 |  |  |
| Cc1ccc(NC(=S)N/N=C/c2ccc(-n3nc4c(c3C)N(C)S(=O)(=O)c3ccccc3-4)cc2)cc1 | 0.003 | > 50 | 29.5 | > 50 |  |  |
| Cc1c2c(nn1-c1ccc(/C=N/NC(=S)NCc3ccccc3)cc1)-c1ccccc1S(=O)(=O)N2C | 76.2 | > 50 | 4.72 | > 50 |  |  |
| Cc1c2c(nn1-c1ccc(/C=N/NC(=S)Nc3cccc(F)c3)cc1)-c1ccccc1S(=O)(=O)N2C | 0.47 | > 50 | 1.68 | > 50 |  |  |
| CN1c2c(nn(-c3ccc(/C=N/NC(=S)Nc4cccc(Cl)c4)cc3)c2-c2ccccc2)-c2ccccc2S1(=O)=O | 7.73 | > 50 | 20.9 | > 50 |  |  |
| CN1c2c(nn(-c3ccc(/C=N/NC(N)=S)cc3)c2-c2ccccc2)-c2ccccc2S1(=O)=O | 0.97 | > 50 | 2.39 | > 50 |  |  |
| CN1c2c(nn(-c3ccc(/C=N/NC(=S)Nc4cccc(F)c4)cc3)c2-c2ccccc2)-c2ccccc2S1(=O)=O | 9.02 | > 50 | 1.76 | > 50 |  |  |
| Cc1ccc(NC(=S)N/N=C/c2ccc(-n3nc4c(c3C)N(C)S(=O)(=O)c3ccccc3-4)cc2)c(C)c1 | 1.13 | > 50 | 0.11 | > 50 |  |  |
| Cc1cccc(C)c1NC(=S)N/N=C/c1ccc(-n2nc3c(c2-c2ccccc2)N(C)S(=O)(=O)c2ccccc2-3)cc1 | 65.7 | > 50 | 0.77 | > 50 |  |  |
| Cc1c2c(nn1-c1ccc(/C=N/NC(=S)Nc3ccccc3)cc1)-c1ccccc1S(=O)(=O)N2C | 3.69 | > 50 | 4.15 | > 50 |  |  |
| Cc1c2c(nn1-c1ccc(/C=N/NC(=S)Nc3ccccc3F)cc1)-c1ccccc1S(=O)(=O)N2C | 1.42 | > 50 | 3.83 | > 50 |  |  |
| Cc1ccc(NC(=S)N/N=C/c2ccc(-n3nc4c(c3-c3ccccc3)N(C)S(=O)(=O)c3ccccc3-4)cc2)c(C)c1 | 9.15 | > 50 | 0.75 | > 50 |  |  |
| Cc1ccccc1NC(=S)N/N=C/c1ccc(-n2nc3c(c2C)N(C)S(=O)(=O)c2ccccc2-3)cc1 | 0.01 | > 50 | 3.13 | > 50 |  |  |
| Cc1c2c(nn1-c1ccc(/C=N/NC(=S)NCN3CCOCC3)cc1)-c1ccccc1S(=O)(=O)N2C | 64.8 | > 50 | 4.34 | > 50 |  |  |
| Cc1c2c(nn1-c1ccc(/C=N/NC(=S)Nc3ccccc3Cl)cc1)-c1ccccc1S(=O)(=O)N2C | 4.06 | > 50 | 6.21 | > 50 |  |  |
| Cc1c2c(nn1-c1ccc(/C=N/NC(=S)Nc3ccc(F)cc3)cc1)-c1ccccc1S(=O)(=O)N2C | 30.2 | 41 |  | > 50 |  |  |
| CN1c2c(nn(-c3ccc(/C=N/NC(=S)Nc4ccccc4)cc3)c2-c2ccccc2)-c2ccccc2S1(=O)=O | 27.2 | > 50 | 2.49 | > 50 |  |  |
| CN1c2c(nn(-c3ccc(/C=N/NC(=S)NCN4CCOCC4)cc3)c2-c2ccccc2)-c2ccccc2S1(=O)=O | 3.07 | > 50 | 2.99 | > 50 |  |  |
| CN1c2c(nn(-c3ccc(/C=N/NC(=S)Nc4ccccc4F)cc3)c2-c2ccccc2)-c2ccccc2S1(=O)=O | 0.54 | 19 |  | > 50 |  |  |
| CN1c2c(nn(-c3ccc(/C=N/NC(=S)Nc4ccc(F)cc4)cc3)c2-c2ccccc2)-c2ccccc2S1(=O)=O | 2.33 | > 50 | 6.99 | > 50 |  |  |
| Cc1cccc(C)c1NC(=S)N/N=C/c1ccc(-n2nc3c(c2C)N(C)S(=O)(=O)c2ccccc2-3)cc1 |  |  |  |  | > 50 | > 50 |
| CN1c2c(nn(-c3ccc(/C=N/NC(=S)Nc4ccc(Cl)cc4)cc3)c2-c2ccccc2)-c2ccccc2S1(=O)=O | 2.06 | > 50 | 3.27 | > 50 |  |  |
| CCc1ccc(NC(=S)N/N=C/c2ccc(-n3nc4c(c3-c3ccccc3)N(C)S(=O)(=O)c3ccccc3-4)cc2)cc1 | 8.18 | > 50 | 0.02 | > 50 |  |  |
